Source: ChEMBL document CHEMBL4725436, “Gibberellin JRA-003: A Selective Inhibitor of Nuclear Translocation of IKKα” (ACS Med Chem Lett, 2020)
Activity calls are given as the source filed them. The rule behind the calls is not given here.

Tests used:
Hs-578T = test: Cytotoxicity against human Hs-578T cells assessed as reduction in cell viability measured after 24 hrs by CellTiter-Glo luminescent assay; type: functional, cell-based
Summary of the method: (§1)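 High-throughput viability screen of test agents across a panel of 22 cancerous and noncancerous human cell lines. Viability was read by CellTiter-Glo luminescence.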

[1] = Cytotoxicity against human Hs888Lu cells assessed as reduction in cell viability measured after 24 hrs by CellTiter-Glo luminescent assay; type: cell-based; summary of the method: as §1
[2] = Selectivity index, ratio of IC50 for human Hs888lu cells to EC50 for human HCC1599 cells measured after 24 hrs by CellTiter-Glo luminescent assay; summary of the method: as §1
[3] = Inhibition of IKKalpha/IKKbeta in human HEK293T cells transfected with firefly luciferase gene assessed as inhibition of TNF-alpha-stimulated NF-kappaB signalling preincubated for 1 hr followed by TNF alpha stimulation measured after 3 hrs by luciferase reporter gene assay; type: cell-based; conditions: HEK-293T
Summary of the method: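 Commercial NF-κB-driven luciferase reporter assay in HEK 293T cells stimulated with TNFα. EC50 was derived from the luminescence readout.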

[4] = Selectivity index, ratio of IC50 for human Hs895SK cells to EC50 for human HCC1599 cells measured after 24 hrs by CellTiter-Glo luminescent assay; type: toxicity; conditions: Hs895SK cells (IC50) versus HCC1599 cells (EC50); summary of the method: as §1
[5] = Selectivity index, ratio of IC50 for human HS895SK cells to EC50 for human RC-K8 cells measured after 24 hrs by CellTiter-Glo luminescent assay; summary of the method: as §1
[6] = Selectivity index, ratio of IC50 for human Hs578Bst cells to EC50 for human HS578T cells measured after 24 hrs by CellTiter-Glo luminescent assay; type: toxicity; conditions: Hs578Bst cells (IC50) versus HS578T cells (EC50); summary of the method: as §1
CA46 = test: Cytotoxicity against human CA46 cells assessed as reduction in cell viability measured after 24 hrs by CellTiter-Glo luminescent assay; type: functional, cell-based; conditions: CA46, 24 h; summary of the method: as §1
[7] = Selectivity index, ratio of IC50 for human Hs888Lu cells to EC50 for human SU-DHL-4 cells measured after 24 hrs by CellTiter-Glo luminescent assay; type: toxicity; conditions: Hs888Lu cells (IC50) versus SU-DHL-4 cells (EC50); summary of the method: as §1
[8] = target: T1, Inhibitor of nuclear factor kappa-B kinase subunit beta (Homo sapiens) (UniProt O14920); test: Inhibition of IKKbeta in human HeLa cells assessed as reduction in IL-1 beta-stimulated IKK beta nuclear translocation at 10 uM pretreated with compound for 4 hrs followed by stimulation with IL-1 beta for 1 hr by immunohistochemical staining/confocal microscopy; type: cell-based
T1 sequence (whole entry): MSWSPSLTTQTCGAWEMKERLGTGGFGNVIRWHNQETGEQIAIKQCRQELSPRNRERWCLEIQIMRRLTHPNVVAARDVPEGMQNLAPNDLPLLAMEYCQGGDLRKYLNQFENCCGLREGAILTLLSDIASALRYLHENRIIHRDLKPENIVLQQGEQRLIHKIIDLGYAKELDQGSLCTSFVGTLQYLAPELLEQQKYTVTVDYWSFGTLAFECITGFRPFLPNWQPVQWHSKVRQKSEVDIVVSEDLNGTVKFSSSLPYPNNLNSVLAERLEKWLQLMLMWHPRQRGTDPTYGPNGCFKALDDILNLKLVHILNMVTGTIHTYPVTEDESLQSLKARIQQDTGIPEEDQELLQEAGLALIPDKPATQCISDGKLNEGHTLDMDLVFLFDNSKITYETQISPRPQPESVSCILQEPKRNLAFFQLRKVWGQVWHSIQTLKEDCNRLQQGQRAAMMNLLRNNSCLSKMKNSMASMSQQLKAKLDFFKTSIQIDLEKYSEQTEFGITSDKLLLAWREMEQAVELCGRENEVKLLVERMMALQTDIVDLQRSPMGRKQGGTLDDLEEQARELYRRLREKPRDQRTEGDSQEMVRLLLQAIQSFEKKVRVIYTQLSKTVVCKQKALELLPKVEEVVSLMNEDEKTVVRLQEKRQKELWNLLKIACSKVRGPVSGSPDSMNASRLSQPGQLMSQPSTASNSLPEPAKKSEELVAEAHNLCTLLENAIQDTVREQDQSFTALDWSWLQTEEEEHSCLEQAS
Summary of the method: (§2)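 HeLa cells were pretreated with DMSO or test agent for 4 h, then stimulated with IL-1β (or vehicle) for 1 h. NF-κB pathway members were immunostained with AF488-tagged antibodies, nuclei were counterstained with DAPI, and compartmental localization was imaged by confocal microscopy.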

[9] = target: T2, Inhibitor of nuclear factor kappa-B kinase subunit alpha (Homo sapiens) (UniProt O15111); test: Inhibition of IKKalpha in human HeLa cells assessed as reduction in IL-1 beta-stimulated IKK alpha nuclear translocation at 10 uM pretreated with compound for 4 hrs followed by stimulation with IL-1 beta for 1 hr by immunohistochemical staining/confocal microscopy; type: cell-based; summary of the method: as §2
T2 sequence (whole entry): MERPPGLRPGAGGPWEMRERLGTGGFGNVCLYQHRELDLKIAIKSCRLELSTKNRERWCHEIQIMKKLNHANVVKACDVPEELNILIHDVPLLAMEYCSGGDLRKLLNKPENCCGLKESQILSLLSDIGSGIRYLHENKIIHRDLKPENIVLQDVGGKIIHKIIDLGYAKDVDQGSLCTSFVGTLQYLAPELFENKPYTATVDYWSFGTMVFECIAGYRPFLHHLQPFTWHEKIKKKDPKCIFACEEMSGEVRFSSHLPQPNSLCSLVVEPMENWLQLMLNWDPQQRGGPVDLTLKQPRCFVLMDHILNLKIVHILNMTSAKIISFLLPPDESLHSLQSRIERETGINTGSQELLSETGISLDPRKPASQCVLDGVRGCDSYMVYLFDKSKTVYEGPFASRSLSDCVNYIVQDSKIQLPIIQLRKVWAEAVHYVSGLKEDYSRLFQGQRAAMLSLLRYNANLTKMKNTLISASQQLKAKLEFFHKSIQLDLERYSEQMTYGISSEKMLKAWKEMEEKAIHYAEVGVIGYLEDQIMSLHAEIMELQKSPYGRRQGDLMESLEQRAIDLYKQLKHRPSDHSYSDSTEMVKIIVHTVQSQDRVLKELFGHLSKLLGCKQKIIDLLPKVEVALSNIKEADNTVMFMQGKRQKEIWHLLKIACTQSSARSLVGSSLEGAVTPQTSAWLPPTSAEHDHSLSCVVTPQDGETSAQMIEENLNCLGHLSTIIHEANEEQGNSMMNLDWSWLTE

RCK8 = test: Cytotoxicity against human RC-K8 cells assessed as reduction in cell viability measured after 24 hrs by CellTiter-Glo luminescent assay; type: functional, cell-based; conditions: RCK8, 24 h; summary of the method: as §1
NCI-H446 = test: Cytotoxicity against human NCI-H446 cells assessed as reduction in cell viability measured after 24 hrs by CellTiter-Glo luminescent assay; type: functional, cell-based; conditions: NCI-H446, 24 h; summary of the method: as §1
[10] = Selectivity index, ratio of IC50 for human Hs895SK cells to EC50 for human HS578T cells measured after 24 hrs by CellTiter-Glo luminescent assay; type: toxicity; conditions: Hs895SK cells (IC50) versus HS578T cells (EC50); summary of the method: as §1
HCC1599 = test: Cytotoxicity against human HCC1599 cells assessed as reduction in cell viability measured after 24 hrs by CellTiter-Glo luminescent assay; type: functional, cell-based; conditions: HCC1599, 24 h; summary of the method: as §1

EC50 [3]: 2600 nM | inhibition [8]: Active | inhibition [9]: Active
Structure (SMILES): C=C1C[C@]23C[C@@]1(O)CC[C@H]2[C@@]12C=CC(=O)[C@@](C)(C(=O)O1)[C@H]2[C@@H]3C(=O)OC
EC50 (Hs-578T): < 40 nM | IC50 [1]: > 10000 nM | Ratio IC50/EC50 [2]: 500 | selectivity ratio at 24 h [4]: 500 | Ratio IC50/EC50 [5]: 500 | selectivity ratio at 24 h [6]: 500 | EC50 (CA46): < 40 nM | selectivity ratio at 24 h [7]: 500 | EC50 (RCK8): < 40 nM | EC50 (NCI-H446): 61 nM | selectivity ratio at 24 h [10]: > 500 | EC50 (HCC1599): 150 nM
